In ChEMBL document CHEMBL3352121, “Modulation of Activity Profiles for Largazole-Based HDAC Inhibitors through Alteration of Prodrug Properties” (ACS Med Chem Lett, 2014):
Active and inactive are the calls of the source. The calls are words filed in the database; no cut-off is given here.

Assays:
[1] = target: T1, Histone deacetylase 7 (Homo sapiens, UniProt Q8WUI4); assay: Inhibition of HDAC7 (unknown origin) incubated for 30 mins in presence of BSA and DTT by fluorescence assay
T1 sequence (Q8WUI4 whole entry): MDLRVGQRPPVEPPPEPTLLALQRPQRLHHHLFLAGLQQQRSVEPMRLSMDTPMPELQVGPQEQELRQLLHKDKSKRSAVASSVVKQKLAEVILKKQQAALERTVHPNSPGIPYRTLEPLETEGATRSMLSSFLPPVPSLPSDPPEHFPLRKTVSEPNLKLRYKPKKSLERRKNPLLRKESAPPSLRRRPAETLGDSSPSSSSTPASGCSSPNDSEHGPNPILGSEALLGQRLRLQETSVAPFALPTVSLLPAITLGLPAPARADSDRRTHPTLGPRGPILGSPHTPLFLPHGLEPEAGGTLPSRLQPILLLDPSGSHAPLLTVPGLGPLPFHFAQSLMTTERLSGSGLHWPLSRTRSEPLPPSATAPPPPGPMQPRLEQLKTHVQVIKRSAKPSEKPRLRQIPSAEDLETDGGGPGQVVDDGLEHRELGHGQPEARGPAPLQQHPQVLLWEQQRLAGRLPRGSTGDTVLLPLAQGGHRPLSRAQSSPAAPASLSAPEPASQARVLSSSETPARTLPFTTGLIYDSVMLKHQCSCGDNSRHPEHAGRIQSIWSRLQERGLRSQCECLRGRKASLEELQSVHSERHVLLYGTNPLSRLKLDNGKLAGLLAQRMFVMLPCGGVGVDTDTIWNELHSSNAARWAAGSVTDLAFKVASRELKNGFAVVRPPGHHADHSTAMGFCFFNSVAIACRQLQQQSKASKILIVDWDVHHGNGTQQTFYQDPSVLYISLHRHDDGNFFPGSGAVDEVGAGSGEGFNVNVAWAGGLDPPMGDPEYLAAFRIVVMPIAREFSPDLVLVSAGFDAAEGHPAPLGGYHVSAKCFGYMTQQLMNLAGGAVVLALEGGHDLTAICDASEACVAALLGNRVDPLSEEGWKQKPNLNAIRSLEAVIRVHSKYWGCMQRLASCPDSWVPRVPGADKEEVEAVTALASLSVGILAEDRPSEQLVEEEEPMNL
Method in brief: (§1)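 Purified HDAC isoforms were tested up to a maximum of 1 μM. IC50 values are averages of duplicate experiments. Disulfide compounds were pretreated with DTT to reduce the disulfide bond.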

[2] = target: T2, Histone deacetylase 11 (Homo sapiens, UniProt Q96DB2); assay: Inhibition of HDAC11 (unknown origin) incubated for 3 hrs in presence of BSA and DTT by fluorescence assay; method in brief: as §1
T2 sequence (Q96DB2 whole entry): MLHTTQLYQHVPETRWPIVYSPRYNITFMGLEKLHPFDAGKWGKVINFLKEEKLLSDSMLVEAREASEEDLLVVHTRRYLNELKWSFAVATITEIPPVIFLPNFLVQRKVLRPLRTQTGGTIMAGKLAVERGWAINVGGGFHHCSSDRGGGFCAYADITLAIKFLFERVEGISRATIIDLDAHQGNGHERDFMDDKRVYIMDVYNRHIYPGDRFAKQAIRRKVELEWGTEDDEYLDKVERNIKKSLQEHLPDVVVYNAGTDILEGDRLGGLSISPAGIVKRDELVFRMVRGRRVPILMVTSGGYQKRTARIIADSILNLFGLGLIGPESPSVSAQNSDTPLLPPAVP

[3] = target: T3, Histone deacetylase 7 (Homo sapiens) (UniProt Q8WUI4); assay: Inhibition of HDAC7 (unknown origin) at 1 uM incubated for 30 mins in presence of BSA and DTT by fluorescence assay; method in brief: as §1
T3 sequence (whole entry): T1 sequence (Q8WUI4 whole entry)

[4] = target: T4, Histone deacetylase 8 (Homo sapiens) (UniProt Q9BY41); assay: Inhibition of HDAC8 (unknown origin) at 1 uM incubated for 30 mins in presence of BSA and DTT by fluorescence assay; method in brief: as §1
T4 sequence (whole entry): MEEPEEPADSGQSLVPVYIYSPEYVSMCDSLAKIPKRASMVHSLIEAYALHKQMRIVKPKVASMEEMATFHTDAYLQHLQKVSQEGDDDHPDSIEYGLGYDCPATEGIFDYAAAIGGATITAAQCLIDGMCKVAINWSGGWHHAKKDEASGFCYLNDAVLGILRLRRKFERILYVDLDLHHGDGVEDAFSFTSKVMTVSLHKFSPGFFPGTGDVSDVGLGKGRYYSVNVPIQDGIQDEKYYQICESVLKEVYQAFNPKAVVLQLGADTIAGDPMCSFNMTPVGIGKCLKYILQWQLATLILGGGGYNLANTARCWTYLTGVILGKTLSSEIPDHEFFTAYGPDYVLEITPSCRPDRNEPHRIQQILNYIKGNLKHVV

[5] = test system: HCT-116; assay: In vivo inhibition of HDAC in tumor of human HCT116 cells xenografted nu/nu mouse assessed as increase in histone hyperacetylation at 50 mg/kg, ip after 4 to 24 hrs by immunoblotting method; format: functional, organism-based; design: dose 50 mg/kg
Method in brief: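 HCT116 xenograft mice were dosed intraperitoneally at 10 or 50 mg/kg. Tumors were excised after 4, 12 and 24 h, n = 2. Histone hyperacetylation in tumor tissue was assessed by immunoblotting.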

[6] = test system: HCT-116; assay: In vivo inhibition of HDAC in tumor of human HCT116 cells xenografted nu/nu mouse assessed as increase in histone hyperacetylation at 50 mg/kg, ip after 12 hrs by immunoblotting method; format: functional, organism-based; design: dose 50 mg/kg
Method in brief: (§2)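 Mice bearing HCT116 xenografts were dosed intraperitoneally at 10 or 50 mg/kg, or orally at 50 mg/kg. Tumors were excised at 4, 12 and 24 h. Histone hyperacetylation in the tumors was assessed by immunoblot, n = 2.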

[7] = Drug metabolism in tumor of human HCT116 cells xenografted nu/nu mouse assessed as time for maximum largazole thiol level at 10 mg/kg, ip by HPLC-MS method; format: ADME, organism-based, Neoplasm, HCT-116; design: dose 10 mg/kg, route intraperitoneal; details: in vivo
[8] = Drug metabolism in tumor of human HCT116 cells xenografted nu/nu mouse assessed as time for maximum largazole thiol level at 50 mg/kg, ip by HPLC-MS method; format: ADME, organism-based, Neoplasm, HCT-116; design: dose 50 mg/kg, route intraperitoneal; details: in vivo
[9] = test system: HCT-116; assay: In vivo inhibition of HDAC in tumor of human HCT116 cells xenografted nu/nu mouse assessed as increase in histone hyperacetylation at 50 mg/kg, po after 4 to 12 hrs by immunoblotting method; format: functional, organism-based; design: dose 50 mg/kg; method in brief: as §2
[10] = Drug metabolism in human HCT116 cells protein lysate solution assessed as largazole thiol formation at 25 ug/mL after 1 hr by HPLC-MS method; format: ADME, cell-based; details: hct-116, 1 h
[11] = test system: Serum; assay: Drug metabolism in mouse serum assessed as largazole thiol formation after 0.25 to 1440 mins by HPLC-MS method; format: ADME, cell-free
[12] = test system: HCT-116; assay: In vivo inhibition of HDAC in tumor of human HCT116 cells xenografted nu/nu mouse assessed as increase in histone hyperacetylation at 10 mg/kg, ip after 4 to 12 hrs by immunoblotting method; format: functional, organism-based; design: dose 10 mg/kg; method in brief: as §2
[13] = Drug metabolism in tumor of human HCT116 cells xenografted nu/nu mouse assessed largazole thiol formation at 50 mg/kg, po by HPLC-MS method; details: in vivo

IC50 [1]	IC50 [2] [nM]	inhibition [3] [%]	inhibition [4] [%]	Tmax [7] [h]	Tmax [8] [h]	Drug metabolism [10]	Drug metabolism [11]	Drug metabolism [13]	Structure (SMILES)	inhibition [5]	inhibition [6]	inhibition [9]	inhibition [12]
Not Active	0.2	< 20	35	–	–	–	–	–	CC(C)[C@@H]1NC(=O)[C@]2(C)CSC(=N2)c2csc(n2)CNC(=O)C[C@@H](/C=C/CCSSC[C@H](NC(=O)OC(C)(C)C)C(=O)OC(C)(C)C)OC1=O	–	–	–	–
Not Active	0.1	< 20	40	4	4	metabolite_detected	metabolite_notdetected	metabolite_notdetected	CC(C)[C@@H]1NC(=O)[C@]2(C)CSC(=N2)c2csc(n2)CNC(=O)C[C@@H](/C=C/CCSSCC/C=C/[C@@H]2CC(=O)NCc3nc(cs3)C3=N[C@@](C)(CS3)C(=O)N[C@@H](C(C)C)C(=O)O2)OC1=O	Active	inactive	inactive	Active
